# In ChEMBL document CHEMBL1127424, “7-azetidinylquinolones as antibacterial agents. 2. Synthesis and biological activity of 7-(2,3-disubstituted-1-azetidinyl)-4-oxoquinoline- and -1,8-naphthyridine-3-carboxylic acids. Properties and structure-activity relationships of quinolones with an azetidine moiety” (J Med Chem, 1994):
# Several values for one entry are separate records, joined by “and”; a condition that tells them apart may be missing. Equal values may be shown once.
# What was measured:
# [1] = Measured ionization constant (pKa); assay type: physicochemical; conditions: read-out: pKa1
# In short: (§1)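 Spectrophotometric titration at 20 ± 1 °C, 0.1 M ionic strength, pH varied with H2SO4 or NaOH made up in the compound stock. Absorbance followed at compound-specific wavelengths chosen from 200–400 nm scans. pKa1 and pKa2 taken as the inflection points of the two-step absorbance vs pH curve.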
# [2] = Dissociation constant (pKa); assay type: physicochemical; conditions: read-out: pKa2; in short: as §1
# [3] = HPLC capacity factor (k'); assay type: ADME
# In short: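 Ion-pair reversed-phase HPLC on ODS-2 (10 μm) at 45 °C. Mobile phase: 10 mM sodium heptanesulfonate plus 50 mM KH2PO4 (pH 3.5)–methanol 45:55, 1 mL/min. Samples at 100 μg/mL in DMF, injected in duplicate, UV 280 nm. k' = (tR − t0)/t0.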
# [4] = Solubility (buffer pH 7.4); assay type: physicochemical; conditions: read-out: S
# In short: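 Excess solid shaken in 0.05 M phosphate buffer pH 7.4 for 24 h at 25 °C. Suspension filtered through 0.22 μm, discarding the first portion. Filtrate diluted in 0.1 N HCl or 0.1 N NaOH and read by UV at the compound's absorbance maximum.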
# [5] = test system: Mus musculus; experiment: Evaluation of efficacy on systemic infections Staphylococcus aureus HS-93, after oral administration in mice; assay type: functional
# In short: (§2)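 Single oral dose given immediately after infection, one of four doses per group, chosen from in vitro activity. Survival scored after one week. ED50 (total mg/kg protecting 50%) interpolated from survival rates.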
# [6] = test system: Klebsiella pneumoniae; experiment: In vitro minimum inhibitory concentration to inhibit Klebsiella pneumoniae ATCC 10031; assay type: functional
# In short: (§3)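 Serial 2-fold agar dilution in Mueller Hinton medium, run alongside a reference quinolone. Inoculum adjusted to 10⁸ cfu/mL; compound range 0.007–16 μg/mL.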
# [7] = test system: Pseudomonas aeruginosa; experiment: In vitro minimum inhibitory concentration for Pseudomonas aeruginosa ATCC 10145; assay type: functional; in short: as §3
# [8] = test system: Staphylococcus aureus; experiment: In vitro minimum inhibitory concentration for Staphylococcus aureus ATCC 25178; assay type: functional; in short: as §3
# [9] = test system: Proteus vulgaris; experiment: In vitro minimum inhibitory concentration for Proteus vulgaris ATCC 8427; assay type: functional; in short: as §3
# [10] = test system: Enterococcus faecalis; experiment: In vitro minimum inhibitory concentration for Streptococcus faecalis ATCC 10541; assay type: functional; in short: as §3
# [11] = test system: Escherichia coli; experiment: In vitro minimum inhibitory concentration for Escherichia coli ATCC 10799; assay type: functional; in short: as §3
# [12] = test system: Bacillus cereus; experiment: In vitro minimum inhibitory concentration for Bacillus cereus ATCC 11778; assay type: functional; in short: as §3
# [13] = test system: Staphylococcus epidermidis; experiment: In vitro minimum inhibitory concentration for Staphylococcus epidermidis ATCC 155-1; assay type: functional; in short: as §3
# [14] = test system: Mus musculus; experiment: Evaluation of efficacy on systemic infections Pseudomonas aeruginosa HS-116, after oral administration in mice; assay type: functional; in short: as §2
# [15] = test system: Enterobacter cloacae; experiment: In vitro minimum inhibitory concentration for Enterobacter cloacae ATCC 23355; assay type: functional
# [16] = AUC (0-4 hr) ug/ml/h; assay type: ADME, cell-free; parameters: time < 4 hr; concentration or dose not given beside the values; conditions: plasma
# In short: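 Mice dosed once orally at 50 mg/kg; blood taken from groups of six mice at 0.5, 1, 2 and 4 h. Serum drug assayed by disk agar diffusion bioassay (Bacillus subtilis ATCC 6633 on Seed Agar, 37 °C, 18 h), giving total activity.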
# [17] = test system: Morganella morganii; experiment: In vitro minimum inhibitory concentration for Morganella morganii ATCC 8019; assay type: functional; in short: as §3
# [18] = test system: Bacillus subtilis; experiment: In vitro minimum inhibitory concentration for Bacillus subtilis ATCC 6633; assay type: functional; in short: as §3
# [19] = test system: Mus musculus; experiment: Evaluation of efficacy on systemic infections Escherichia coli HM-42, after oral administration in mice; assay type: functional; in short: as §2
SMILES,pKa [1],pKa [2],Log k' [3],solubility [4],ED50 [5],MIC [6],MIC [7],MIC [8],MIC [9],MIC [10],MIC [11],MIC [12],MIC [13],ED50 [14],MIC [15],AUC [16],MIC [17],MIC [18],ED50 [19]
CN(C)C1(C)CN(c2cc3c(cc2F)c(=O)c(C(=O)O)cn3C2CC2)C1,6.47,7.9,0.5153,–,–,–,–,–,–,–,–,–,–,–,–,–,–,–,–
CNC1(C)CN(c2c(F)cc3c(=O)c(C(=O)O)cn(C4CC4)c3c2F)C1,6.26,8.58,0.1055,0.5 µg/mL,–,–,–,–,–,–,–,–,–,–,–,–,–,–,–
CCNC1CN(c2c(F)cc3c(=O)c(C(=O)O)cn(C4CC4)c3c2F)C1,6.2,8.57,0.0996,–,–,–,–,–,–,–,–,–,–,–,–,–,–,–,–
CNC1CN(c2c(F)cc3c(=O)c(C(=O)O)cn(C4CC4)c3c2F)C1,6.18,8.44,0.039,1.7 µg/mL,–,–,–,–,–,–,–,–,–,–,–,–,–,–,–
C[C@H]1[C@H](N)CN1c1c(F)cc2c(=O)c(C(=O)O)cn(-c3ccc(F)cc3F)c2c1Cl,–,–,0.3553,16.5 µg/mL,4.3 mg/kg,0.12 µg/mL,0.5 µg/mL,0.12 µg/mL,0.25 µg/mL,0.25 µg/mL,0.06 µg/mL,0.03 µg/mL,0.06 µg/mL,86.9 mg/kg,0.12 µg/mL,32300 ng·h/mL,0.25 µg/mL,0.03 µg/mL,3.6 mg/kg
C[C@H]1[C@@H](N)CN1c1c(F)cc2c(=O)c(C(=O)O)cn(C3CC3)c2c1F,–,–,0.0813,23.6 µg/mL,18.6 mg/kg,0.12 µg/mL,1 µg/mL,0.012 µg/mL,0.25 µg/mL,1 µg/mL,0.12 µg/mL,0.12 µg/mL,0.12 µg/mL,123 mg/kg,0.06 µg/mL,9000 ng·h/mL,0.012 µg/mL,0.06 µg/mL,6.2 mg/kg
C[C@H]1[C@H](N)CN1c1c(F)cc2c(=O)c(C(=O)O)cn(-c3ccc(F)cc3F)c2c1F,–,–,0.2644,23.4 µg/mL,10 mg/kg,0.06 µg/mL,1 µg/mL,0.12 µg/mL,0.5 µg/mL,1 µg/mL,0.12 µg/mL,0.12 µg/mL,0.12 µg/mL,61 mg/kg,0.06 µg/mL,22300 ng·h/mL,0.25 µg/mL,0.06 µg/mL,2.3 mg/kg
C[C@H]1[C@H](N)CN1c1c(F)c(N)c2c(=O)c(C(=O)O)cn(C3CC3)c2c1F,6.65,–,0.0828,37.7 µg/mL,8.7 mg/kg,0.015 µg/mL,0.25 µg/mL,0.015 µg/mL,0.06 µg/mL,0.06 µg/mL,0.03 µg/mL,0.015 µg/mL,0.015 µg/mL,102 mg/kg,0.015 µg/mL,12300 ng·h/mL,0.015 µg/mL,0.015 µg/mL,4.2 mg/kg
C[C@@H]1[C@@H](CN)CN1c1c(F)cc2c(=O)c(C(=O)O)cn(C3CC3)c2c1F,–,–,-0.0397,–,20 mg/kg,0.12 µg/mL,0.5 µg/mL,0.12 µg/mL,0.25 µg/mL,0.25 µg/mL,0.06 µg/mL,0.25 µg/mL,0.12 µg/mL,70 mg/kg,0.06 µg/mL,2300 ng·h/mL,0.25 µg/mL,0.06 µg/mL,31 mg/kg
CCNC[C@H]1CN(c2cc3c(cc2F)c(=O)c(C(=O)O)cn3C2CC2)[C@@H]1C,–,–,-0.0042,–,60.5 mg/kg,0.06 µg/mL,4 µg/mL,0.5 µg/mL,1 µg/mL,4 µg/mL,0.12 µg/mL,1 µg/mL,0.5 µg/mL,265 mg/kg,0.12 µg/mL,3200 ng·h/mL,0.5 µg/mL,0.06 µg/mL,28.4 mg/kg
CC1(N)CN(c2c(F)cc3c(=O)c(C(=O)O)cn(C4CC4)c3c2F)C1,6.23,8.33,-0.0177 and 0.0094,–,–,–,–,–,–,–,–,–,–,–,–,–,–,–,–
C[C@H]1[C@H](N)CN1c1cc2c(cc1F)c(=O)c(C(=O)O)cn2-c1ccc(F)cc1F [CETEFLOXACIN],–,–,0.1875,31 µg/mL,8.1 mg/kg,0.015 µg/mL,2 µg/mL,0.12 µg/mL,0.5 µg/mL,1 µg/mL,0.12 µg/mL,0.25 µg/mL,0.12 µg/mL,77.9 mg/kg,0.12 µg/mL,30200 ng·h/mL,0.25 µg/mL,0.03 µg/mL,6 mg/kg
